From PubChem
Shown are actives, neighbours in structure and some others; about 4.3% of the full set was active somewhere.
TAAR1 agonist = human TAAR1 agonists, primary screen, Fluo-8 calcium fluorescence, CHO RD-HGA16 cells; activation, % at 3 µM; Trace amine-associated receptor 1 (Homo sapiens), Q96RJ0; 360,000 compounds, 0.99% hits; vehicle wells 0%, saturating PEA agonist 100%; AID 624467, 2012;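 active means activation above the mean activation of all test compounds in the run plus 3 SD, cut at about 38% in these data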
Target sequence (Q96RJ0 whole entry, looked up): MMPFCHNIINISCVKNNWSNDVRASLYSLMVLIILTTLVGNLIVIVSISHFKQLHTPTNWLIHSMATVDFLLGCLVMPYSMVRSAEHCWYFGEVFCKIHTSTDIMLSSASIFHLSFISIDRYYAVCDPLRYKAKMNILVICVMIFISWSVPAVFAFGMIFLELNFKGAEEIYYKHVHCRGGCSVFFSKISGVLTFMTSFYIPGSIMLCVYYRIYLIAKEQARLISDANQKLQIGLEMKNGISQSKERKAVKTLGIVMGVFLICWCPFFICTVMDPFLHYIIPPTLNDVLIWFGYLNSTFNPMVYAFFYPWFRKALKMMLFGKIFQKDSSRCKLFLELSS
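test system = CHO RD-HGA16 cells carrying human TAAR1 plus Gα16 | schedule = 17-24 h seeding, 75 min 37 °C dye, 30 min RT | compound dosing = 3 µM single concentration | control set = DMSO and PEA EC100 | replicates = n 1 | signal = Fluo-8 fluorescence, 5 s baseline then 140 s kinetic read | measure = percent activation vs PEA EC100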
OX1R antag-1 = OX1R (HCRTR1) antagonists, primary screen, fluorescence, CHO/OX1R cells, Fluo-8 calcium, orexin A; 330,000 compounds, 0.43% hits; inhibition, % at 5 µM; Orexin/Hypocretin receptor type 1 (Homo sapiens), O43613; Fluo-8 calcium fluorescence; AID 434989, 2010;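 active means inhibition above its plate's threshold, mean inhibition of all tested compounds on the plate plus 3 SD, cut at about 37% in these data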;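 further: 0% = orexin A challenge wells and 100% = SB-334867-A antagonist wells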
GalR3 antag = GalR3 antagonists in HEK293 cells, primary screen, cell-based, fluorescence readout; Galanin receptor type 3 (Homo sapiens), O60755; HEK293 GalR3-CNG cAMP membrane potential fluorescence; galR3 body fused to GalR1 C-terminus; inhibition, % at 3 µM; 360,000 compounds, 0.44% hits;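 active means inhibition above the screen-wide average plus 3 SD, cut at about 13% in these data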;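 further: forskolin and galanin both at EC90 stimulate the cells; cAMP rise reported by CNG channel membrane potential dye signal; 0% = forskolin plus galanin with DMSO and 100% = forskolin alone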
Target sequence (O60755 1-299 limits assumed): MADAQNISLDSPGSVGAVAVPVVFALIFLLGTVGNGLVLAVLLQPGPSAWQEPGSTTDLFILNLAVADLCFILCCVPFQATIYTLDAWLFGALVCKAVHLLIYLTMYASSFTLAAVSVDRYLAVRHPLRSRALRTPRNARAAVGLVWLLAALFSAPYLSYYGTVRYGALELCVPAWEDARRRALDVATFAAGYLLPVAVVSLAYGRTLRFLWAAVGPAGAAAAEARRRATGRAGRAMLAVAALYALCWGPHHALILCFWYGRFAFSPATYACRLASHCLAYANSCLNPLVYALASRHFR
CHO parental Ca = ATP-evoked calcium signal inhibitors, parental CHO, primary screen, counter-screen for OX1R antagonist project, cell-based, fluorescence, Fluo-8 calcium dye | inhibition, % at 5.6 µM | AID 463079, 2010 | 330,000 compounds, 0.63% hits | parental CHO-K1, ATP-induced calcium, Fluo-8 fluorescence;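 active means inhibition above that plate's mean sample inhibition plus 3 SD, cut at about 26% in these data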;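 further: 0% = ATP-challenged DMSO wells and 100% = DMSO wells without ATP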
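Material – parental CHO cells · Reagent – ATP stimulus · Compound – single nominal dose of 5.6 µM per compound · Detection – Fluo-8 fluorescence · Read-out basis – percent inhibition of calcium signal · Controls – ATP-challenged DMSO wells low, unchallenged DMSO wells high · Repeats – no replicates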
TAAR1 antag = human TAAR1 antagonists, primary screen, Fluo-8 calcium fluorescence, CHO RD-HGA16 cells; Trace amine-associated receptor 1 (Homo sapiens), Q96RJ0; antagonist; inhibition, % at 3 µM; 360,000 compounds, 1.5% hits; AID 624466, 2012;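 active means inhibition above a per-plate cutoff, the mean inhibition of test compounds on that plate plus 3 SD, cut at about 49% in these data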;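 further: 0% = DMSO plus EC80 beta-PEA response and 100% = DMSO alone without agonist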
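test system = CHO RD-HGA16 cells bearing hTAAR1 | replication = singlicate | controls = DMSO-only wells and EC80 β-PEA-stimulated wells | reagent = EC80 β-phenethylamine stimulus | read-out basis = percent inhibition of PEA-evoked calcium signal, max/basal emission ratio | schedule = seeding 17-24 h prior, 75-min 37 °C, 30-min RT dye loading | signal = kinetic Fluo-8 calcium fluorescence measurement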
OX1R antag-2 = antagonists of human orexin 1 receptor (OX1R). Orexin/Hypocretin receptor type 1 (Homo sapiens), O43613. OX1R-expressing cells, FRET antagonist read-out. inhibition, % at 6.6 µM. 330,000 compounds, 1.8% hits. AID 485270, 2010; in the data active means inhibition mostly above about 38%, no sharp cut-off; inactive means mostly below about 40%;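 further: 0% = agonist challenge alone and 100% = reference antagonist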
GalR3 antag conf = GalR3 antagonist hit confirmation, cell-based, fluorescence, triplicate. shares compounds with GalR3 antag. HEK293 GalR3 CNG cAMP biosensor, membrane potential fluorescence; galR3 fused to GalR1 carboxy tail; challenged with forskolin and galanin at EC90. inhibition, % at 3 µM. 1,600 compounds, 59% hits;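 active means inhibition above the primary screen's cutoff, the mean inhibition of all screened compounds plus 3 SD, cut at about 13% in these data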;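 further: 0% = forskolin plus galanin and 100% = forskolin alone with DMSO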
CNG parental = nonspecific cAMP agonists in parental HEK-CNG cells, counter-screen for GalR3 antagonist project, cell-based, fluorescence, high throughput; AID 652268, 2013; activation, % at 3 µM; 1,600 compounds, 10% hits; shares compounds with GalR3 antag; HEK293-CNG parental cells, cAMP membrane potential fluorescence; normalised: DMSO wells 0%, forskolin wells 100%; in the data active means activation above about 1.3%
* = called active by the depositor; . = no result shown; ! = not confirmed by another sample.

SMILES	TAAR1 agonist	OX1R antag-1	GalR3 antag	CHO parental Ca	TAAR1 antag	OX1R antag-2	GalR3 antag conf	CNG parental
COC(=O)CCCN=C1SCCN1Cc1ccccc1	2.1	-12.6	15.0*	9.2	-8.2	26.8	8.1	0.2
COc1ccc(NC(=O)COc2ccc(N(C)S(=O)(=O)c3ccc(Cl)cc3)cc2)cc1OC	8.2	51.4*	90.7*	90.1*	61.0*	45.3*	85.1*	-0.4
CC[C@@H]1CCC[C@@H](O)[C@@H](C)C(=O)O[C@H](C)[C@@H](C)C/C=C(C)/C(OC)=C\C(=O)N(C)C([C@@H](C)CC)C(=O)N(C)[C@@H](C(C)C)C(=O)N(C)[C@@H](COC)C(=O)N2CCC[C@H]2C(=O)N(C)[C@@H](C(C)C)C(=O)N2CCC[C@H]2C(=O)O1 (some centres not stated)	2.5	.	100.5*	.	8.5	.	115.3*	-1.2
CCc1nc2ccc(C(=O)N3CCN(c4ccccc4)CC3)cn2c1N(C)CCC(C)C	3.6	.	-1.4	.	-39.3	.	.	.
Cc1cc(=O)[nH]c(N/N=C/c2ccc(Cl)c([N+](=O)[O-])c2)n1	1.9	-18.7	13.7*	0.0	0.0	4.0	1.8	0.2
C=CC[C@@H](CC(=O)N[C@@H](CO)Cc1ccccc1)C(=O)N[C@H](COC(=O)[C@@H](CC=C)CC(=O)OC(C)(C)C)Cc1c[nH]c2ccccc12	3.6	5.9	-5.6	-14.4	38.9	5.0	.	.
COc1cc2c(c(OC)c1OC)[C@@]1(c3ccccc3)CCCC[C@H]1[C@@H]2NC(=O)C(F)(F)F	10.5	.	-8.8	.	-42.2	.	.	.
COc1ccc(-c2sc3ccccc3c2C#CCO)cc1	-1.9	-17.4	-10.7	-13.8	-9.3	50.4	.	.
Cc1nc(N)nc(N)c1-c1ccc([N+](=O)[O-])cc1	6.0	.	-5.3	.	3.6	.	.	.
COc1ccc(OC(C)C(=O)Nc2ccc([N+](=O)[O-])cc2)cc1 (configuration not stated)	16.5	-1.2	-6.8	-9.3	13.8	16.2	.	.
N#C/C(=C\c1coc2ccccc2c1=O)C(N)=S	5.9	-4.2	-7.3	-9.2	13.9	12.1	.	.
O=C(Oc1ccc(Br)cc1C(=O)/C=C/c1ccccc1F)c1ccco1	-1.0	12.8	23.8*	-21.6	5.0	21.9	11.8	0.1
Cn1nccc1C(=O)NC1CCCc2c1cnn2-c1ccc(C(C)(C)C)cc1 (configuration not stated)	2.2	22.2	108.9*	55.6*	-0.7	48.7*	122.4*	-0.2
Cc1cnc(C=O)c2cccc([N+](=O)[O-])c12	8.7	.	33.5*	.	-4.7	.	14.5*	0.1
O=C(O)COc1ccc(/C=C/c2ccc3cccc([N+](=O)[O-])c3n2)cc1	1.0	-16.6	16.1*	-5.8	-17.3	19.8	20.6*	-0.1
CC(C)(C)c1ccc(-n2ncc3c2CCCC3NC(=O)CCN2CCCC2=O)cc1 (configuration not stated)	2.0	1.3	95.3*	19.6	-31.3	22.2	84.1*	0.0
O=C(CCN1C(=O)C2C3C=CC(C3)C2C1=O)N1CCN(c2ccccn2)CC1 (configuration not stated)	11.0	5.5	-2.6	-11.3	0.9	15.7	.	.
O=C(COC(=O)/C=C/c1ccco1)NCc1ccco1	0.7	4.2	15.4*	-8.7	15.7	6.8	-1.4	0.3
Cn1c(=O)c2c(nc(OC3CCCC3)n2C)n(C)c1=O	0.7	.	-0.3	.	-4.0	.	.	.
C#CCn1cc2c(c1-c1ccccc1)c(=O)n(C)c(=O)n2C	2.7	.	-4.9	.	-28.2	.	.	.
COc1ccc(C2CC(c3ccc4ccccc4c3)=NN2C(=O)CN2CCC(C(N)=O)CC2)cc1 (configuration not stated)	2.3	-24.1	14.0*	-23.9	-8.9	16.1	-1.9	3.0*
COC(=O)c1cc2c(c3c4cc(OC)ccc4n(S(=O)(=O)c4ccccc4)c13)C(=O)N(Cc1ccc(C(F)(F)F)cc1)C2	-1.6	.	-3.0	.	7.7	.	.	.
Cc1cc(C(=O)NC2CCCc3c2cnn3-c2cccc(C)c2C)n(C)n1 (configuration not stated)	5.1	24.6	100.4*	54.6*	-11.8	53.9	105.1*	-0.7
CC(C)Cc1ccc(CN2CCCC(NC(=O)c3ccnn3C)C2)cc1 (configuration not stated)	1.2	-18.4	32.0*	-7.2	-35.9	2.0	0.2	0.2
COc1cc(/C=C/c2ccc3cccc([N+](=O)[O-])c3n2)ccc1OCC(=O)O	0.5	-4.1	66.7*	-4.5	-14.8	14.8	65.9*	-0.4
SMILES	TAAR1 agonist	OX1R antag-1	GalR3 antag	CHO parental Ca	TAAR1 antag	OX1R antag-2	GalR3 antag conf	CNG parental
COc1cc(NC(=O)c2cc(C)on2)cc(C(=O)Nc2cccc(C(F)(F)F)c2)c1	5.5	-20.5	-5.0	-2.1	54.4*!	31.2	5.1	0.3
N#CCc1ccc(NC(=O)c2ccc(CN3CCc4ccccc4C3)cc2)cc1	7.2	-5.9	30.4*	-4.0	3.5	-0.5	105.0*	-0.3
CCCOC1CCCN(C(=O)CCCn2nnnc2CN2CCOCC2)C1 (configuration not stated)	4.2	3.6	1.5	2.0	-9.3	29.3	.	.
CSC1=NSC2=NC(=O)/C(=C\c3cccs3)C(=N)N12	3.9	-8.7	7.4	-6.0	2.4	21.4	.	.
Cc1ccccc1OCc1nc2ccccc2c(=O)n1/N=C/c1cn[nH]c1-c1ccc(Br)cc1	4.7	-7.5	-2.1	-28.0	31.6	23.3	.	.
Cc1ccc(NC(=O)c2ccccc2CCc2ccccc2)c(C)c1	6.0	-0.1	-5.2	-0.1	-6.0	20.1	.	.
